Reference: ChEMBL document CHEMBL3124842, “Design, synthesis and evaluation of the antidepressant and anticonvulsant activities of triazole-containing quinolinones” (Eur J Med Chem, 2014)
The source made the active and inactive calls. The calls are words filed in the database; no cut-off is given here.

Experiments:
Mus musculus [1] = assay: Antidepressant activity in KunMing mouse assessed as immobility time at 50 mg/kg, ip by forced swimming test; format: functional; conditions: route intraperitoneal
In short: (§1)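 Compounds in DMSO given i.p. to mice, n = 8 per group. Dose was 50 mg/kg, or 10, 25 and 50 mg/kg in the dose-response study. After 30 min each mouse was placed in a water-filled cylinder (water 18 cm deep, 23–25 °C). Immobility (upright floating, only slight movements) was timed over the last 4 min of 6 min. %DID = (A − B)/A × 100, where A is control immobility and B is test immobility. Mean ± SEM; ANOVA with Dunnett's test versus control.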

Mus musculus [2] = assay: Anticonvulsant activity in KunMing mouse assessed as protection against maximal electroshock-induced seizures at 300 mg/kg, ip after 0.5 hrs; format: functional, organism-based; set-up: dose 300 mg/kg
In short: (§2)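 Mice (22 ± 2 g) given compounds in DMSO i.p. at 30, 100 and 300 mg/kg; seizures elicited by electroshock via ear stimulation. Protection = abolition of hind limb tonic extension, read at 0.5 and 4 h after injection. Value is the minimal dose active in half or more of the mice; 300 mg/kg was the top dose.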

Mus musculus [3] = assay: Anticonvulsant activity in KunMing mouse assessed as protection against maximal electroshock-induced seizures at 300 mg/kg, ip after 4 hrs; format: functional, organism-based; set-up: dose 300 mg/kg; in short: as §2
Mus musculus [4] = assay: Antidepressant activity in KunMing mouse assessed as decrease in immobility time at 50 mg/kg, ip by forced swimming test relative to control; format: functional; set-up: scale not given: the % may be the effect or the level left; conditions: route intraperitoneal; in short: as §1
Mus musculus [5] = assay: Neurotoxicity in KunMing mouse assessed as motor impairment at 300 mg/kg, ip after 0.5 hrs by rotarod test; format: toxicity, organism-based; set-up: dose 300 mg/kg, route intraperitoneal; conditions: in vivo
In short: (§3)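 Mice were trained on a 3.2 cm diameter rotarod turning at 10 rpm, then given compounds in DMSO i.p. at 30, 100 or 300 mg/kg. Neurotoxicity = failure to stay on the rod for at least 1 min in each trial, checked at 0.5 and 4 h. Value is the minimal dose toxic in half or more of the mice.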

Mus musculus [6] = assay: Neurotoxicity in KunMing mouse assessed as motor impairment at 300 mg/kg, ip after 4 hrs by rotarod test; format: toxicity, organism-based; set-up: dose 300 mg/kg, route intraperitoneal; conditions: in vivo; in short: as §3
Mus musculus [7] = assay: Neurotoxicity in KunMing mouse at 50 mg/kg, ip; format: toxicity, organism-based; set-up: dose 50 mg/kg, route intraperitoneal; conditions: in vivo
Mus musculus [8] = assay: Antidepressant activity in KunMing mouse at 50 mg/kg, ip by tail suspension test; format: functional, organism-based; set-up: dose 50 mg/kg
In short: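 Male KunMing mice (22 ± 2 g, n = 8 per group), dosed i.p. at 50 mg/kg from a dimethylsulfoxide solution. Each mouse was hung by the tail above the floor with adhesive tape about 1-2 cm from the tail tip. Immobility, meaning completely motionless and hanging passively, was timed over the last 6 min of a 7 min session. Read-out was mean ± SEM, compared with control by ANOVA followed by Dunnett's test.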

Mus musculus [9] = assay: Neurotoxicity in ip dosed KunMing mouse assessed as motor impairment after 4 hrs by rotarod test; format: toxicity, organism-based; conditions: in vivo; in short: as §3
Mus musculus [10] = assay: Anticonvulsant activity in ip dosed KunMing mouse assessed as protection against maximal electroshock-induced seizures after 4 hrs; format: functional; conditions: read-out: MED; in short: as §2
Mus musculus [11] = assay: Anticonvulsant activity in ip dosed KunMing mouse assessed as protection against maximal electroshock-induced seizures after 0.5 hrs; format: functional; conditions: read-out: MED; in short: as §2
Mus musculus [12] = assay: Neurotoxicity in ip dosed KunMing mouse assessed as motor impairment after 0.5 hrs by rotarod test; format: toxicity, organism-based; conditions: in vivo; in short: as §3
Mus musculus [13] = assay: Anticonvulsant activity in KunMing mouse assessed as protection against maximal electroshock-induced seizures at 100 mg/kg, ip after 0.5 hrs relative to control; format: functional; conditions: route intraperitoneal; in short: as §2

| SMILES | Time (Mus musculus [1]) [s] | Activity (Mus musculus [2]) | Activity (Mus musculus [3]) | Activity (Mus musculus [4]) [%] | Activity (Mus musculus [5]) | Activity (Mus musculus [6]) | Activity (Mus musculus [7]) | Activity (Mus musculus [8]) | MTC (Mus musculus [9]) [mg/kg] | minimal effective dose (Mus musculus [10]) [mg/kg] | minimal effective dose (Mus musculus [11]) [mg/kg] | MTC (Mus musculus [12]) [mg/kg] | Activity (Mus musculus [13]) [%] |
| --- | --- | --- | --- | --- | --- | --- | --- | --- | --- | --- | --- | --- | --- |
| Cc1ccc(CN2C(=O)CCc3cc(-n4cnnc4)ccc32)cc1 | 78.8 | inactive | inactive | 39.6 | Non-toxic | Non-toxic | Non-toxic |  |  |  |  |  |  |
| CNCCC(Oc1ccc(C(F)(F)F)cc1)c1ccccc1 (centres undefined) [FLUOXETINE] | 65.9 |  |  | 49.5 |  |  |  | Active |  |  |  |  |  |
| CCCN1C(=O)CCc2cc(-n3cnnc3)ccc21 | 123.6 | inactive | inactive | 5.3 | Non-toxic |  | Non-toxic |  | 300 |  |  |  |  |
| O=C1CCc2cc(-n3cnnc3)ccc2N1Cc1ccccc1 | 68.1 | inactive | inactive | 47.8 | Non-toxic | Non-toxic | Non-toxic |  |  |  |  |  |  |
| O=C1CCc2cc(-n3cnnc3)ccc2N1Cc1cccc(F)c1 | 43 | inactive | inactive | 67 | Non-toxic | Non-toxic | Non-toxic |  |  |  |  |  |  |
| O=C1CCc2cc(-n3cnnc3)ccc2N1Cc1cccc(Cl)c1 | 53.4 | inactive |  | 59.1 | Non-toxic | Non-toxic | Non-toxic |  |  | 300 |  |  |  |
| COc1ccc(CN2C(=O)CCc3cc(-n4cnnc4)ccc32)cc1 | 121.6 | inactive | inactive | 6.8 | Non-toxic | Non-toxic | Non-toxic |  |  |  |  |  |  |
| O=C1CCc2cc(-n3cnnc3)ccc2N1Cc1ccc(Cl)cc1Cl | 105.8 |  |  | 18.9 | Non-toxic | Non-toxic | Non-toxic |  |  | 300 | 300 |  |  |
| CCCCCCCCN1C(=O)CCc2cc(-n3cnnc3)ccc21 | 83.3 |  |  | 35.8 | Non-toxic |  | Non-toxic |  | 300 | 300 | 300 |  |  |
| O=C1CCc2cc(-n3cnnc3)ccc2N1Cc1ccc(F)cc1 | 71.1 | inactive |  | 45.5 | Non-toxic | Non-toxic | Non-toxic |  |  | 300 |  |  |  |
| O=C1CCc2cc(-n3cnnc3)ccc2N1Cc1cccc(C(F)(F)F)c1 | 93.3 |  |  | 37.2 | Non-toxic | Non-toxic | Non-toxic |  |  | 300 | 300 |  |  |
| CCCC(CCC)C(=O)[O-].[Na+] [VALPROATE SODIUM] |  |  | inactive |  | Non-toxic | Non-toxic |  |  |  |  | 300 |  |  |
| O=C1CCc2cc(-n3cnnc3)ccc2N1Cc1ccccc1Cl | 77.8 | inactive |  | 40.4 | Non-toxic | Non-toxic | Non-toxic |  |  | 300 |  |  |  |
| CCCCCCN1C(=O)CCc2cc(-n3cnnc3)ccc21 | 98.5 |  |  | 24.5 |  |  | Non-toxic |  | 300 | 300 | 100 | 300 | 100 |
| CCCCCN1C(=O)CCc2cc(-n3cnnc3)ccc21 | 129.8 |  | inactive | 0.5 |  |  | Non-toxic |  | 300 |  | 100 | 300 | 100 |
| CCCCN1C(=O)CCc2cc(-n3cnnc3)ccc21 | 70 | inactive | inactive | 46.4 | Non-toxic |  | Non-toxic |  | 300 |  |  |  |  |
| O=C1CCc2cc(-n3cnnc3)ccc2N1Cc1c(Cl)cccc1Cl | 111 | inactive | inactive | 15.7 | Non-toxic | Non-toxic | Non-toxic |  |  |  |  |  |  |
| CCCCCCCN1C(=O)CCc2cc(-n3cnnc3)ccc21 | 77.9 |  | inactive | 40.3 |  |  | Non-toxic |  | 300 |  | 300 | 300 |  |
| O=C1NC(=O)C(c2ccccc2)(c2ccccc2)N1 [PHENYTOIN] |  |  |  |  |  |  |  |  | 100 | 100 | 30 | 100 |  |
| O=C1CCc2cc(-n3cnnc3)ccc2N1Cc1ccc(Cl)cc1 | 36.1 | inactive | inactive | 72.3 | Non-toxic | Non-toxic | Non-toxic |  |  |  |  |  |  |
| CCCCCCCCCCN1C(=O)CCc2cc(-n3cnnc3)ccc21 | 101 | inactive | inactive | 22.6 | Non-toxic | Non-toxic | Non-toxic |  |  |  |  |  |  |
